Published values pooled from the literature.
Target: Serine/threonine-protein kinase ULK2 (ULK2, Homo sapiens, UniProt Q8IYT8)

CCCCN(CCCC)C(=O)CN1C[C@@H](c2cc(OC)c3c(c2)OCO3)[C@H](C(=O)O)[C@H]1CC(C)(C)CCC  remaining binding (cell-free assay; competition with immobilised ligand; 1 µM): 89.2%
O=C(Nc1cnn(-c2csc(C(=O)NC3COC3)c2)c1)Nc1ccccc1Cl  remaining activity (enzyme activity; inhibitor; 5 µM): 196%
CCN1CCN(Cc2ccc(NC(=O)c3ccc(C)c(Oc4ccnc5[nH]ccc45)c3)cc2C(F)(F)F)CC1  inhibition (target engagement in cells; inhibitor; chemoproteomics; Huh-7; 1 µM): -16.6%
CNC(=O)Nc1ccc2c(c1)[C@@]1(CC2)OC(=O)N(CC(=O)N(Cc2ccc(F)cc2)[C@@H](C)C(F)(F)F)C1=O  remaining binding (cell-free assay; competition with immobilised ligand; 1 µM): 100%
FC(F)(F)Oc1cccc(-c2cnc3ccc(-c4ccncc4)nn23)c1  activity vs control (enzyme activity; inhibitor; radiometric; 1 µM): 110%
CS(=O)(=O)CCNCc1ccc(-c2ccc3ncnc(Nc4ccc(OCc5cccc(F)c5)c(Cl)c4)c3c2)o1  remaining signal (cell-free assay; 0.5 µM): 104%
O=C(CSc1nc2nccnc2c(=O)n1CCc1ccccc1)Nc1nccs1  inhibition (enzyme activity; inhibitor; 10 µM): 2%
O=C1Nc2ccc(Cl)cc2C1=Cc1cc(Cl)c(O)c(Cl)c1  remaining signal (cell-free assay; 0.5 µM): 101%
C[C@@]1(Cc2ccc(C#N)cc2)C(=O)N(c2cc(Cl)cc(Cl)c2)c2ncc(C(=O)NC3(c4nc(C5CCC5)no4)CC3)n21  remaining binding (cell-free assay; competition with immobilised ligand; 1 µM): 100%
CNC(=O)c1cc(Oc2ccc(NC(=O)Nc3ccc(Cl)c(C(F)(F)F)c3)cc2)ccn1  remaining signal (cell-free assay; 0.5 µM): 106%
Cc1cc(NC(=O)c2cccc3cc(-c4cccc5[nH]nc(N)c45)ccc23)ccc1F  activity vs control (enzyme activity; inhibitor; 0.1 µM): 105%
Cc1ccc(C(=O)NCc2ccsc2)cc1C#Cc1cn(C(C)C)c2ncnc(N)c12  activity vs control (enzyme activity; inhibitor; 1 µM): 92%
Cc1nc(C2CCN(C(=O)c3ccc(OC(F)(F)F)cc3N)CC2)c2ncc(N3CCN(C)CC3)cc2n1  remaining binding (cell-free assay; competition with immobilised ligand; 1 µM): 100%
Cc1cnc(NC2CCOCC2)nc1-n1cnc(C(=O)NC(CN)c2cc(F)cc(Cl)c2)c1 (stereo not shown)  remaining activity (enzyme activity; inhibitor; radiometric; 1 µM): 110%
COc1cc(-c2cn(C3CCc4ccccc4N(CC(F)(F)F)C3=O)nn2)ccc1-n1ccc(C)n1 (stereo not shown)  remaining binding (cell-free assay; competition with immobilised ligand; 1 µM): 88%
O=C(Nc1cnn(-c2csc(C(=O)NC3COC3)c2)c1)Nc1c(F)cccc1Cl  remaining activity (enzyme activity; inhibitor; 5 µM): 105%
C=CC(=O)Nc1cc(Nc2nccc(Nc3cc(Cl)c(F)cc3C(C)(C)O)n2)c(OC)cc1N1CC[C@@H](N(C)C)C1  inhibition (enzyme activity; inhibitor; 1 µM): -2%
COc1cc(/C=C/C(=O)CC(=O)/C=C/c2ccc(O)c(OC)c2)ccc1O  activity vs control (enzyme activity; inhibitor; 1 µM): 105%
CCCOc1ccc([C@@H]2[C@@H](C(=O)O)[C@H](c3ccc4c(c3)OCO4)CN2CC(=O)Nc2c(CC)cccc2CC)cc1  remaining binding (cell-free assay; competition with immobilised ligand; 1 µM): 76%
Nc1ncnc2occ(-c3ccc(NC(=O)Nc4cc(C(F)(F)F)ccc4F)cc3)c12  remaining signal (cell-free assay; inhibitor; 20 µM): 8.8%
CN1CCN(c2cnc3c(C4CCN(C(=O)c5ccc(OC(F)(F)F)cc5N)CC4)ncnc3c2)CC1  remaining binding (cell-free assay; competition with immobilised ligand; 1 µM): 100%
N#CCCc1ccc2c(c1)-c1[nH]c3ccc([N+](=O)[O-])cc3c1CC(=O)N2  remaining signal (cell-free assay; 0.5 µM): 73.1%
